Screens deposited in PubChem by Johns Hopkins Ion Channel Center.
RGS4 block = human RGS4 inhibition; HEK293 M3R/RGS4 inducible, Fluo-4 calcium flux; active compounds read high; triggered by carbachol at its EC20; 310,000 tested, 0.45% active; AID 463165; B-score at 10 µM;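 active means B-score, a plate-corrected calcium signal, over three deviations above library mean, with baseline fluorescence within five deviations of library mean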;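 further: RGS4 expression induced by doxycycline in cells with stable M3 receptor; B-score is computed from the integrated fluorescence ratio over baseline after carbachol; higher B-score means a larger calcium signal and so more RGS4 inhibition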
Target sequence (P49798 whole entry, looked up): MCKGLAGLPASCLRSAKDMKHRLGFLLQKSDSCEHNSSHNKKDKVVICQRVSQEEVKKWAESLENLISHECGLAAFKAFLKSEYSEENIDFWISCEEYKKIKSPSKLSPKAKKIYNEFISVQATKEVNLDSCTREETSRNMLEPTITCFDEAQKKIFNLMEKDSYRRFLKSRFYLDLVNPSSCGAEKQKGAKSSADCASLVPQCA
MrgX1 ag = human MrgX1 receptor agonism, primary screen; MrgX1-HEK293 cells, Fluo-4 calcium fluorescence, agonist mode; active compounds read high; B-score at 10 µM; 310,000 tested, 0.44% active;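 active means calcium response B-score plate-corrected fluorescence ratio at least 3 library SD, with starting fluorescence B-score inside 5 SD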
Target sequence (Q96LB2 whole entry, looked up): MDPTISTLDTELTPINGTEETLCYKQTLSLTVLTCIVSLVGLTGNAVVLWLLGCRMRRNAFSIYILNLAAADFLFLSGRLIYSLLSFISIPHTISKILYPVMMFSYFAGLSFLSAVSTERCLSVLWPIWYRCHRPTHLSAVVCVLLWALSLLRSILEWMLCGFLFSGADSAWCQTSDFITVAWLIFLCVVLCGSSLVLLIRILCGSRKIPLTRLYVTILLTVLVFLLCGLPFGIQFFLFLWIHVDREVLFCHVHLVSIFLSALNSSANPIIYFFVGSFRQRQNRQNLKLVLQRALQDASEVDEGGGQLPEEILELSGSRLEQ
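Material – MrgX1-expressing HEK293 cells · Input – 15,000 cells seeded per well · Dosing – compound as first of three additions · Times – overnight seeding, then 1 h dark dye loading · Measured by – kinetic Fluo-4 NW fluorescence of intracellular calcium · Read-out – B-scored fluorescence response ratio · Benchmarks – positive and negative control wells on each plate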
MrgX1 allo act = human MrgX1 positive allosteric modulation, primary screen; Q96LB2; MrgX1-HEK293, Fluo-4 calcium flux, FDSS; active compounds read high; B-score at 10 µM; 310,000 tested, 0.63% active; AID 588675;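 active means plate-corrected calcium response at least 3 library SD above typical, normal starting fluorescence, not activating the receptor alone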;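 further: compound read alongside a low EC10 to EC30 dose of BAM8-22 agonist; peak minus trough fluorescence over baseline measured at the second addition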
Kir21 block = blocks the mouse Kir2.1 inward-rectifier potassium channel. B-score at 10 µM. HEK293-Kir2.1, FluxOR thallium flux fluorescence; active compounds read low. 310,000 tested, 0.85% active. P35561;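 active means fluorescence ratio B-score at or below minus 3 SD of library scores, with starting-brightness B-score within 2 SD, cut at about -4.2 in these data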;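 further: channel flux triggered by added potassium and thallium sulfate stimulus; B-score of peak minus minimum fluorescence over baseline after thallium stimulus; more negative B-score means stronger Kir2.1 block with less thallium influx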
MrgX1 antag = blocks BAM8-22 activation of human MrgX1 receptor; Q96LB2; MRGX1-HEK293 calcium flux, Fluo-4, BAM8-22 antagonism; active compounds read low; B-score at 10 µM; 310,000 tested, 1.3% active;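 active means calcium-response B-score plate-corrected more than 3 library SD below zero, starting fluorescence within 5 deviations, no agonist response on first addition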;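 further: peak minus trough fluorescence over baseline after final BAM8-22 challenge near maximal dose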
RGS4 pot = potentiators or activators of RGS4 | HEK293 M3R/inducible RGS4, carbachol calcium flux Fluo4; active compounds read low | B-score at 10 µM | 310,000 tested, 0.92% active;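 active means B-score of the integrated calcium signal more than 4 SD below the library mean, with starting fluorescence not abnormally high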;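 further: negative B-score means reduced calcium response which marks RGS4 activation or potentiation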
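Material: M3R-expressing HEK293 line, RGS4 induced by doxycycline | Schedule: Overnight RGS4 induction, 30 min dye load 37 °C, 20 min compound RT | Measured by: Fluo4 fluorescence kinetic imaging of calcium | Read-out: Integrated calcium ratio converted to B score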
RGS4 block valid = validation of RGS4 inhibitors. 1,700 tested, 65% active. HEK293 M3R/RGS4, carbachol calcium Fluo-4 fluorescence; carbachol added at its EC20; 0 = buffer wells, 100 = carbachol control. shares compounds with RGS4 block. calcium response, % at 10 µM;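 active means duplicate-averaged calcium response above the buffer-only control mean plus 5 SD of those controls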;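 further: integrated fluorescence ratio F max minus min over baseline F0; higher response in RGS4-induced cells means RGS4 inhibition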
RGS4 uninduced = non-induced cell nonspecific activity of RGS4 inhibitors; activity (percent), % at 10 µM; HEK293 M3R non-induced, carbachol calcium Fluo-4; submaximal (EC20) carbachol stimulus; buffer wells 0%, carbachol control wells 100%; shares compounds with RGS4 block; 1,900 tested, 20% active; AID 493000; call rule not given here;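 further: RGS4 induction absent so cells express M3R without RGS4; higher means more calcium signal and flags a non-specific hit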
RGS4 inh ctr2 = signal in non-induced cells without carbachol, RGS4 inhibitor counter-screen; shares compounds with RGS4 block; HEK293 M3R/RGS4 non-induced, Fluo-4 calcium, no carbachol; normalised: buffer wells 0%, carbachol wells 100%; calcium response (agonist-mode artifact), % at 10 µM; 1,900 tested, 22% active; AID 493001;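 active means duplicate-averaged calcium rise in uninduced cells above buffer wells' mean plus 5 SD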
Hits are given with their value; – = inactive; · = not tested or not shown. In the library only some 4.1% were active in any assay of this set; here they are far more common.

SMILES | RGS4 block | MrgX1 ag | MrgX1 allo act | Kir21 block | MrgX1 antag | RGS4 pot | RGS4 block valid | RGS4 uninduced | RGS4 inh ctr2
CC1C/C(=C/c2ccccn2)C(=O)/C(=C/c2ccccn2)C1 (centres undefined) | 10.2 | – | – | – | – | – | 36.5% | – | 13.0%
CC1CCC2(CC1)NC(=S)N(C(C)(C)C)N2 (centres undefined) | – | – | – | – | – | – | · | · | ·
COC(=O)c1c(C)cc(O)c(C=O)c1O | 5.2 | – | – | – | – | – | 26% | – | –
CC(=O)N1c2ccccc2CCc2ccc(N)cc21 | – | – | – | – | – | – | · | · | ·
C=CCn1c(Cc2cccs2)nnc1SCC(=O)Nc1ccc(OC)c(OC)c1 | – | – | – | – | – | – | · | · | ·
CCCn1c(C(CO)Nc2nc(-c3cccc(Br)c3)cs2)nc2ccccc21 (centres undefined) | 10.5 | – | – | – | – | – | 32.5% | – | –
CC(C)OC(=O)CSc1nnc(-c2cnccn2)n1C | – | – | – | – | – | – | · | · | ·
O=C(O)c1ccc(-n2cc(C(=O)c3ccccc3O)cn2)cc1 | – | – | – | – | – | – | · | · | ·
Cc1c(/C=N/NC(=O)CNc2ccccc2)c2ccccn2c1C(=O)c1ccccc1 | – | – | – | – | – | – | – | – | 16%
COc1ccc(CCNC(=O)C(=O)NCC2OCCCN2S(=O)(=O)c2cc(C)ccc2C)cc1 (centres undefined) | – | – | – | – | – | – | · | · | ·
NC(=O)CC[C@@H]1NC(=O)[C@H](CO)NC(=O)c2cc([N+](=O)[O-])cc(I)c2NCCC[C@@H](C(N)=O)NC(=O)[C@H](Cc2ccc(O)cc2)NC1=O | · | – | – | · | – | · | · | · | ·
C/C(=N\OCC(=O)OCC(=O)NCc1ccccc1)c1ccc2c(c1)OCO2 | – | – | – | – | – | – | · | · | ·
CCn1cc(/C=C(\NC(=O)c2ccccc2F)C(=O)N2CCOCC2)c2ccccc21 | – | – | – | – | – | – | · | · | ·
O=C(COc1ccc2ccccc2c1)Nc1ccc(Cc2ccncc2)cc1 | – | – | – | – | – | – | · | · | ·
O=C(NCc1cccnc1)/C(=C/c1ccccc1)NC(=O)c1ccccc1 | 5.2 | – | – | – | – | – | – | – | –
O=C1c2cccc3cc([N+](=O)[O-])cc(c23)C(=O)N1c1ccccc1O | 5.13 | – | – | – | – | – | 14.0% | – | –
Cc1[nH]n(-c2ncc(-c3ccc(Cl)cc3)s2)c(=O)c1C(c1ccc(Cl)cc1)C(C#N)C#N (centres undefined) | 18 | – | – | – | – | – | 30% | – | 48%
CCOC(=O)[C@@H]1[C@H]2COc3cc(OC)ccc3[C@@H]2N2C(=O)N(c3ccc(OC)cc3)C(=O)[C@]12C | – | – | – | – | – | – | · | · | ·
Nn1c(Cc2cccc3ccccc23)nnc1SCCOc1ccc(F)cc1 | 6.5 | – | – | – | – | – | – | – | –
COCc1nnc(NC(=O)CCc2ccc(OC)cc2)s1 | 5.04 | – | – | – | – | – | 30.5% | – | –
CC(C)NC(=O)c1cnc(N2CCN(c3ccccn3)CC2)c2ccccc12 | – | – | – | – | – | – | · | · | ·
Cc1ccccc1C1CC(c2ccccc2OC(F)F)Nc2ncnn21 (centres undefined) | 5.3 | – | – | – | – | – | 11% | – | –
Clc1ccccc1C1CC(c2ccccc2)Nc2ncnn21 (centres undefined) | – | – | – | – | – | – | · | · | ·
